Measurements reported in ChEMBL document CHEMBL1811909, “Synthesis and antiproliferative activity of novel 2-aryl-4-benzoyl-imidazole derivatives targeting tubulin polymerization” (Bioorg Med Chem, 2011).

Tests used:
[1] = system: Liver; assay: Half life in mouse liver microsomes at 0.5 uM by LC-MS analysis; format: ADME, Microsome
Procedure, shortened: (§1)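 Compound at 0.5 µM incubated with 1 mg/mL liver microsomal protein at 37 °C with shaking. […] Samples taken at 5, 10, 20, 30, 60 and 90 min and quenched with acetonitrile containing internal standard. After centrifugation, the supernatant was analysed by LC-MS/MS.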

[2] = system: Liver microsomes; assay: Metabolic stability of the compound in human liver microsomes at […] up to 90 mins by LC-MS analysis; format: ADME, Microsome
Procedure, shortened: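 Aliquots were drawn at 5, 10, 20, 30, 60 and 90 min and quenched in acetonitrile containing internal standard. After centrifugation, supernatants were measured by LC-MS/MS to follow parent loss and derive half-life.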

[3] = system: Liver microsomes; assay: Half life in rat liver microsomes at 0.5 uM by LC-MS analysis; format: ADME, Microsome; procedure, shortened: as §1
[4] = species on record: Bos taurus; assay: Inhibition of bovine brain tubulin polymerization after 15 mins by spectrophotometric analysis
Procedure, shortened: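 Bovine brain tubulin (>97% pure, 0.4 mg per assay) mixed with compound at 5, 10 or 20 µM, with 5% DMSO as vehicle control. Buffer: 80 mM PIPES, 2.0 mM MgCl2, 0.5 mM EGTA, 1 mM GTP, pH 6.9. Polymerization followed at 37 °C as absorbance at 340 nm, read every minute for 15 min.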

[5] = system: Liver microsomes; assay: Metabolic stability of the compound in human liver microsomes at 0.5 uM up to 90 mins by LC-MS analysis; format: ADME, Microsome
[6] = system: Liver; assay: Metabolic stability of the compound in dog liver microsomes at 0.5 uM up to 90 mins by LC-MS analysis; format: ADME, Canis lupus familiaris, Microsome; procedure, shortened: as §1

t1/2 [1]: 12 min
Stability [2]: Stable
t1/2 [3]: 20 min
inhibition [4]: Dose-dependent effect
Stability [5]: Stable
Stability [6]: Stable
SMILES: COc1cc(C(=O)c2c[nH]c(-c3ccc(C)cc3)n2)cc(OC)c1OC
